Reference: ChEMBL document CHEMBL4265954, “Discovery of potent liver-selective stearoyl-CoA desaturase-1 (SCD1) inhibitors, thiazole-4-acetic acid derivatives, for the treatment of diabetes, hepatic steatosis, and obesity” (Eur J Med Chem, 2018)

Legend:
[1] = Apparent permeability of the compound in human Caco2 cells; assay type: ADME, cell-based; details: Caco-2
Mus musculus [2] = experiment: Ex vivo inhibition of SCD1 in C57BL/6J mouse eyelid assessed as residual activity at 1 mg/kg, po treated for 6 hrs followed by incubation with [14C]stearoyl-CoA substrate for 30 mins by TLC assay relative to control; assay type: organism-based
How it was run: (§1)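 Male 6-week-old C57BL/6J mice dosed orally as a suspension in 0.5% methylcellulose. Liver or eyelid was taken 6 or 24 h later and homogenized in 100 mM Tris-HCl pH 7.4 with 0.25 M sucrose. S9 was obtained at 10,000 × g, 4 °C. S9 was incubated with [14C]stearoyl-CoA, NADH, MgCl2 and cytochrome b5 at room temperature, 10 min for liver and 30 min for eyelid. Lipids were saponified and run on AgNO3 TLC to quantify stearate and oleate. Result is % of vehicle control.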

Mus musculus [3] = experiment: Ex vivo inhibition of SCD1 in C57BL/6J mouse eyelid assessed as residual activity at 100 mg/kg, po treated for 24 hrs followed by incubation with [14C]stearoyl-CoA substrate for 30 mins by TLC assay relative to control; assay type: organism-based; how it was run: as §1
Cytochrome P450 2D6 = Cytochrome P450 2D6 (Homo sapiens, UniProt P10635); experiment: Inhibition of CYP2D6 (unknown origin); assay type: ADME
Chain of Cytochrome P450 2D6 (P10635 whole entry): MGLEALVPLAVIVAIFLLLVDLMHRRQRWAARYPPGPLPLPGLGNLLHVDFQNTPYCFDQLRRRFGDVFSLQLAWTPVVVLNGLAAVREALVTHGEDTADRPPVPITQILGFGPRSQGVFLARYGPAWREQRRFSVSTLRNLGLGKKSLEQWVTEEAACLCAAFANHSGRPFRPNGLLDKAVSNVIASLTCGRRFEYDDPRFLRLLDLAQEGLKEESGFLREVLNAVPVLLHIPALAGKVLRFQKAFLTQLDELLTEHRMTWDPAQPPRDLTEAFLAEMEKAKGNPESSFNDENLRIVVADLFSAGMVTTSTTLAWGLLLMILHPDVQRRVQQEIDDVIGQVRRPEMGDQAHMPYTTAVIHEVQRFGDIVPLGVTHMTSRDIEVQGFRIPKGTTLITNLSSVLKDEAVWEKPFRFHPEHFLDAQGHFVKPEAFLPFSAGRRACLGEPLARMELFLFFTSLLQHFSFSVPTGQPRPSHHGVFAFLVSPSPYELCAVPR

Cytochrome P450 2C19 = Cytochrome P450 2C19 (Homo sapiens, UniProt P33261); experiment: Inhibition of CYP2C19 (unknown origin); assay type: ADME
Chain of Cytochrome P450 2C19 (P33261 whole entry): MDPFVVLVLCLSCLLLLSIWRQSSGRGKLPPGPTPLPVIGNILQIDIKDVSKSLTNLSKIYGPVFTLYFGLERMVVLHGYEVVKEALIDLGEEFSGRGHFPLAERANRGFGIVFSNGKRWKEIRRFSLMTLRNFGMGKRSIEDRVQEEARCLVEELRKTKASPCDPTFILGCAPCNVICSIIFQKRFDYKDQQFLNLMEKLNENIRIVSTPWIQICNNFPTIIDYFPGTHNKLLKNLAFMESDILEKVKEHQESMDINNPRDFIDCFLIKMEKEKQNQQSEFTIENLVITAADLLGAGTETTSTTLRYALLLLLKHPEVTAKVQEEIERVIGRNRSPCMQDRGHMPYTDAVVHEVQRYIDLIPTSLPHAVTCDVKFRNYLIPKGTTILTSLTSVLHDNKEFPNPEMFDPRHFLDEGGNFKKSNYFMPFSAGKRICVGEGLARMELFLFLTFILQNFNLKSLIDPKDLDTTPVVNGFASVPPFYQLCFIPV

[4] = Tmax in Sprague-Dawley rat at 10 mg/kg, po; assay type: ADME, organism-based; details: in vivo
How it was run: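 Two male Sprague-Dawley rats per route, 10 mg/kg po and 1 mg/kg iv. Cmax, tmax, terminal-phase half-life and AUC0-inf were taken from plasma concentration–time curves. Bioavailability was derived from the po and iv data.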

[5] = AUC (0 to infinity) in C57BL/6J mouse at 10 mg/kg, po; assay type: ADME, organism-based; parameters: dose 10 mg/kg, time infinity, route oral; details: in vivo
[6] = Total clearance in C57BL/6J mouse at 1 mg/kg, iv; assay type: ADME, organism-based; details: in vivo
How it was run: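 Single intravenous dose of 1 mg/kg, with a parallel oral arm at 10 mg/kg, given to two male animals per species: C57BL/6J mice and Sprague Dawley rats. Total body clearance was derived from the plasma concentration–time profile of the compound.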

[7] = Metabolic stability in rat liver S9 fraction after 1 hr; assay type: ADME, subcellular; details: read-out: Stability
[8] = Plasma concentration in high sucrose diet Sprague-Dawley rat at 10 mg/kg, po treated after 6 hrs; assay type: ADME, organism-based
How it was run: (§2)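 Sprague-Dawley rats on a high sucrose diet, given a single oral 10 mg/kg dose. Plasma, liver and eyelid drug concentrations were measured 6 h later, n=3. Liver/eyelid ratio was taken from the tissue concentrations.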

[9] = Drug uptake in high sucrose diet Sprague-Dawley rat liver at 10 mg/kg, po treated after 6 hrs; assay type: ADME, organism-based; details: read-out: Drug uptake; how it was run: as §2
[10] = Drug uptake in high sucrose diet Sprague-Dawley rat eyelid at 10 mg/kg, po treated after 6 hrs; assay type: ADME, organism-based; details: read-out: Drug uptake; how it was run: as §2
Rattus norvegicus = experiment: Toxicity in Sprague-Dawley rat assessed as loss of fur at 1000 mg/kg, po once daily for 2 weeks measured from day 9 of administeration; assay type: organism-based; details: in vivo, 336 h
How it was run: (§3)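 Male Sprague Dawley rats, 6 weeks old (5 per group), were dosed orally once daily for 2 weeks at 100 or 1000 mg/kg as a suspension in 0.5% methylcellulose; controls received vehicle. Readouts: clinical observations, body weight, food consumption, ophthalmoscopy in week 2, and terminal necropsy, hematology, clinical chemistry, organ weights and histopathology. Plasma levels were measured 24 h post-dose on days 1, 5 and 10.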

[11] = Toxicity in Sprague-Dawley rat administered orally once daily for 2 weeks; assay type: organism-based; details: in vivo, po; how it was run: as §3

`CCCCc1ccccc1NCc1ccc(C(=O)Nc2nc(CC(=O)O)cs2)s1` gave a Papp [1] of 43.6 ×10⁻⁶ cm/s, an Activity (Mus musculus [2]) of 97% and an Activity (Mus musculus [3]) of 57%. For the same compound, the IC50 (Cytochrome P450 2D6) was greater than 50 µM, the IC50 (Cytochrome P450 2C19) was greater than 50 µM and the Tmax [4] was 30 min. For the same compound, the AUC(0-inf) [5] was 10.2 µM·h, the clearance [6] was 10.2 mL/min/kg and the remaining at 1 h [7] was 87%. It also gave a concentration at 6 h [8] of 552 nM, a concentration at 6 h [9] of 1000 nM and a concentration at 6 h [10] of 160 nM. The Activity (Rattus norvegicus) was “Toxic” and the NOAEL at 336 h [11] was 100 mg/kg.
